Zone of inhibition data for 29 compounds are collected here from ChEMBL document CHEMBL1782031, “Urea/thiourea derivatives of quinazolinone-lysine conjugates: synthesis and structure-activity relationships of a new series of antimicrobials” (2011).

Holding throughout (format): functional
What all share (settings): read-out: DIZ

One experiment deals with Bacillus subtilis. Description: Antibacterial activity against Bacillus subtilis at 10 ug/disc after 24 hrs by disc diffusion method. An outline of the steps:
(§1)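 Disc diffusion assay. Discs were held at 4 °C for 2 h so the compounds could diffuse, then incubated at 28 °C. Inhibition zone diameters were measured in mm after 24 h. Each compound was tested in triplicate.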

The subject of another experiment is Escherichia coli. The experiment can be described thus: Antibacterial activity against Escherichia coli at 10 ug/disc after 24 hrs by disc diffusion method. In outline: as §1
In general terms: A growth-free zone around the sample is the usual read-out of agar diffusion tests.

A further experiment has as its system Pseudomonas fluorescens. Description: Antibacterial activity against Pseudomonas fluorescens at 10 ug/disc after 24 hrs by disc diffusion method. In outline: as §1
A short description of experiment [1]: Antibacterial activity against Xanthomonas campestris pvs. at 10 ug/disc after 24 hrs by disc diffusion method. In outline: as §1
The test system of another experiment is Xanthomonas oryzae. The experiment can be described thus: Antibacterial activity against Xanthomonas oryzae at 10 ug/disc after 24 hrs by disc diffusion method.

Turning to `COC(=O)[C@H](CCCCNC(=O)Nc1ccc(Cl)cc1)NC(=O)CCc1nc2ccccc2c(=O)[nH]1`, the zone of inhibition at 10 µg/disc in the experiment on Bacillus subtilis stood at 24 mm; with Escherichia coli, 28 mm; with Pseudomonas fluorescens it was 29 mm; in experiment [1] it was 28 mm; in the experiment on Xanthomonas oryzae it was 29 mm.

Take `COC(=O)[C@H](CCCCNC(=O)OC(C)(C)C)NC(=O)CCc1nc2ccccc2c(=O)[nH]1`: the zone of inhibition at 10 µg/disc with Bacillus subtilis was 8 mm; in the experiment on Escherichia coli it was 9 mm; in the experiment on Pseudomonas fluorescens, 11 mm; in experiment [1], 12 mm; with Xanthomonas oryzae it was 12 mm.

Take `COC(=O)[C@H](CCCCNC(=O)OC(C)(C)C)NC(=O)CCCc1nc2ccccc2c(=O)[nH]1`: the zone of inhibition at 10 µg/disc came out at 6 mm in the experiment with Bacillus subtilis; 8 mm in the experiment on Escherichia coli; 8 mm with Pseudomonas fluorescens; 7 mm in experiment [1]; 9 mm in the experiment on Xanthomonas oryzae.

Regarding `COC(=O)[C@H](CCCCN)NC(=O)CCc1nc2ccccc2c(=O)[nH]1`, the zone of inhibition at 10 µg/disc in the experiment with Bacillus subtilis was 6 mm; in the experiment on Escherichia coli it was 8 mm; with Pseudomonas fluorescens, 10 mm; in experiment [1], 9 mm; in the experiment on Xanthomonas oryzae, 10 mm.

`COC(=O)[C@H](CCCCN)NC(=O)CCCc1nc2ccccc2c(=O)[nH]1`: the zone of inhibition at 10 µg/disc in the experiment on Bacillus subtilis is 10 mm; with Escherichia coli, 9 mm; in the experiment on Pseudomonas fluorescens it was 10 mm; in experiment [1], 12 mm; with Xanthomonas oryzae it was 12 mm.

As to `CC(C)(C)OC(=O)NCCCC[C@H](NC(=O)CCc1nc2ccccc2c(=O)[nH]1)C(=O)O`, the zone of inhibition at 10 µg/disc in the experiment with Bacillus subtilis stood at 10 mm; in the experiment with Escherichia coli it was 11 mm; with Pseudomonas fluorescens it was 14 mm; in experiment [1] it was 13 mm; with Xanthomonas oryzae, 14 mm.

Consider `CC(C)(C)OC(=O)NCCCC[C@H](NC(=O)CCCc1nc2ccccc2c(=O)[nH]1)C(=O)O`, for which the zone of inhibition at 10 µg/disc with Bacillus subtilis stood at 9 mm; in the experiment with Escherichia coli, 10 mm; in the experiment on Pseudomonas fluorescens, 11 mm; in experiment [1], 12 mm; in the experiment with Xanthomonas oryzae it was 11 mm.

Consider `NCCCC[C@H](NC(=O)CCc1nc2ccccc2c(=O)[nH]1)C(=O)O`, for which the zone of inhibition at 10 µg/disc with Bacillus subtilis turned out to be 8 mm; in the experiment with Escherichia coli it was 9 mm; with Pseudomonas fluorescens it was 10 mm; in experiment [1], 10 mm; in the experiment on Xanthomonas oryzae it was 9 mm.

Consider `NCCCC[C@H](NC(=O)CCCc1nc2ccccc2c(=O)[nH]1)C(=O)O`, for which the zone of inhibition at 10 µg/disc with Bacillus subtilis came to 14 mm; with Escherichia coli it was 10 mm; with Pseudomonas fluorescens, 12 mm; in experiment [1] it was 13 mm; in the experiment on Xanthomonas oryzae, 12 mm.

Take `COC(=O)[C@H](CCCCNC(=O)Nc1ccc(OC)cc1)NC(=O)CCc1nc2ccccc2c(=O)[nH]1`: the zone of inhibition at 10 µg/disc in the experiment on Bacillus subtilis came out at 22 mm; in the experiment on Escherichia coli, 23 mm; in the experiment on Pseudomonas fluorescens, 25 mm; in experiment [1], 26 mm; with Xanthomonas oryzae, 28 mm.

As for `COC(=O)[C@H](CCCCNC(=O)Nc1cccc(F)c1)NC(=O)CCc1nc2ccccc2c(=O)[nH]1`, the zone of inhibition at 10 µg/disc amounted to 35 mm in the experiment on Bacillus subtilis; 36 mm with Escherichia coli; 36 mm in the experiment on Pseudomonas fluorescens; 37 mm in experiment [1]; 36 mm with Xanthomonas oryzae.

As to `COC(=O)[C@H](CCCCNC(=O)Nc1ccc(Cl)cc1)NC(=O)CCCc1nc2ccccc2c(=O)[nH]1`, the zone of inhibition at 10 µg/disc in the experiment with Bacillus subtilis worked out at 25 mm; in the experiment with Escherichia coli, 26 mm; in the experiment on Pseudomonas fluorescens it was 29 mm; in experiment [1], 28 mm; with Xanthomonas oryzae it was 30 mm.

On to `COC(=O)[C@H](CCCCNC(=O)Nc1ccc(OC)cc1)NC(=O)CCCc1nc2ccccc2c(=O)[nH]1`, for which the zone of inhibition at 10 µg/disc was found to be 20 mm in the experiment on Bacillus subtilis; 21 mm with Escherichia coli; 22 mm with Pseudomonas fluorescens; 24 mm in experiment [1]; 25 mm in the experiment with Xanthomonas oryzae.

For `COC(=O)[C@H](CCCCNC(=O)Nc1cccc(F)c1)NC(=O)CCCc1nc2ccccc2c(=O)[nH]1`, the zone of inhibition at 10 µg/disc was 36 mm in the experiment on Bacillus subtilis; 35 mm in the experiment with Escherichia coli; 34 mm in the experiment on Pseudomonas fluorescens; 36 mm in experiment [1]; 35 mm in the experiment with Xanthomonas oryzae.

In the case of `O=C(CCc1nc2ccccc2c(=O)[nH]1)N[C@@H](CCCCNC(=O)Nc1ccc(Cl)cc1)C(=O)O`, the zone of inhibition at 10 µg/disc with Bacillus subtilis amounted to 28 mm; in the experiment on Escherichia coli, 30 mm; in the experiment with Pseudomonas fluorescens, 32 mm; in experiment [1], 30 mm; in the experiment on Xanthomonas oryzae, 30 mm.

As to `COc1ccc(NC(=O)NCCCC[C@H](NC(=O)CCc2nc3ccccc3c(=O)[nH]2)C(=O)O)cc1`, the zone of inhibition at 10 µg/disc in the experiment with Bacillus subtilis amounted to 24 mm; with Escherichia coli, 25 mm; in the experiment on Pseudomonas fluorescens, 27 mm; in experiment [1], 28 mm; in the experiment on Xanthomonas oryzae, 28 mm.

As for `O=C(CCc1nc2ccccc2c(=O)[nH]1)N[C@@H](CCCCNC(=O)Nc1cccc(F)c1)C(=O)O`, the zone of inhibition at 10 µg/disc with Bacillus subtilis came out at 35 mm; in the experiment with Escherichia coli, 35 mm; with Pseudomonas fluorescens it was 34 mm; in experiment [1], 33 mm; in the experiment with Xanthomonas oryzae it was 34 mm.

With `O=C(CCCc1nc2ccccc2c(=O)[nH]1)N[C@@H](CCCCNC(=O)Nc1ccc(Cl)cc1)C(=O)O`, the zone of inhibition at 10 µg/disc in the experiment with Bacillus subtilis was 29 mm; in the experiment on Escherichia coli, 28 mm; in the experiment on Pseudomonas fluorescens it was 30 mm; in experiment [1] it was 28 mm; in the experiment with Xanthomonas oryzae, 29 mm.

As for `COc1ccc(NC(=O)NCCCC[C@H](NC(=O)CCCc2nc3ccccc3c(=O)[nH]2)C(=O)O)cc1`, the zone of inhibition at 10 µg/disc in the experiment with Bacillus subtilis amounted to 22 mm; with Escherichia coli, 24 mm; in the experiment with Pseudomonas fluorescens it was 23 mm; in experiment [1], 25 mm; in the experiment with Xanthomonas oryzae it was 26 mm.

On to `O=C(CCCc1nc2ccccc2c(=O)[nH]1)N[C@@H](CCCCNC(=O)Nc1cccc(F)c1)C(=O)O`, for which the zone of inhibition at 10 µg/disc in the experiment on Bacillus subtilis was 35 mm; in the experiment with Escherichia coli, 36 mm; in the experiment on Pseudomonas fluorescens, 35 mm; in experiment [1], 34 mm; in the experiment with Xanthomonas oryzae it was 36 mm.

On to `COC(=O)[C@H](CCCCNC(=S)Nc1ccc(F)cc1C)NC(=O)CCc1nc2ccccc2c(=O)[nH]1`, for which the zone of inhibition at 10 µg/disc turned out to be 33 mm in the experiment with Bacillus subtilis; 32 mm in the experiment with Escherichia coli; 34 mm with Pseudomonas fluorescens; 33 mm in experiment [1]; 34 mm with Xanthomonas oryzae.

`COC(=O)[C@H](CCCCNC(=S)Nc1ccccc1C)NC(=O)CCc1nc2ccccc2c(=O)[nH]1`: the zone of inhibition at 10 µg/disc worked out at 23 mm in the experiment on Bacillus subtilis; 22 mm in the experiment with Escherichia coli; 24 mm in the experiment with Pseudomonas fluorescens; 27 mm in experiment [1]; 26 mm in the experiment with Xanthomonas oryzae.

As for `COC(=O)[C@H](CCCCNC(=S)Nc1cccc(F)c1)NC(=O)CCc1nc2ccccc2c(=O)[nH]1`, the zone of inhibition at 10 µg/disc with Bacillus subtilis is 36 mm; with Escherichia coli, 38 mm; with Pseudomonas fluorescens it was 36 mm; in experiment [1], 38 mm; in the experiment on Xanthomonas oryzae, 35 mm.

Take `COC(=O)[C@H](CCCCNC(=S)Nc1ccc(F)cc1C)NC(=O)CCCc1nc2ccccc2c(=O)[nH]1`: the zone of inhibition at 10 µg/disc in the experiment with Bacillus subtilis came out at 32 mm; with Escherichia coli, 33 mm; in the experiment on Pseudomonas fluorescens it was 33 mm; in experiment [1], 30 mm; in the experiment on Xanthomonas oryzae, 32 mm.

Consider `COC(=O)[C@H](CCCCNC(=S)Nc1ccccc1C)NC(=O)CCCc1nc2ccccc2c(=O)[nH]1`, for which the zone of inhibition at 10 µg/disc with Bacillus subtilis amounted to 22 mm; in the experiment on Escherichia coli, 23 mm; in the experiment with Pseudomonas fluorescens it was 23 mm; in experiment [1], 25 mm; with Xanthomonas oryzae it was 24 mm.

For `COC(=O)[C@H](CCCCNC(=S)Nc1cccc(F)c1)NC(=O)CCCc1nc2ccccc2c(=O)[nH]1`, the zone of inhibition at 10 µg/disc stood at 34 mm in the experiment with Bacillus subtilis; 35 mm with Escherichia coli; 33 mm in the experiment with Pseudomonas fluorescens; 34 mm in experiment [1]; 36 mm in the experiment with Xanthomonas oryzae.

Regarding `Cc1cc(F)ccc1NC(=S)NCCCC[C@H](NC(=O)CCc1nc2ccccc2c(=O)[nH]1)C(=O)O`, the zone of inhibition at 10 µg/disc in the experiment with Bacillus subtilis is 34 mm; with Escherichia coli, 33 mm; in the experiment with Pseudomonas fluorescens it was 35 mm; in experiment [1], 34 mm; in the experiment with Xanthomonas oryzae it was 35 mm.

In the case of `CN[C@@H]1[C@H](O[C@H]2[C@H](O[C@H]3[C@H](O)[C@@H](O)[C@H](N=C(N)N)[C@@H](O)[C@@H]3N=C(N)N)O[C@@H](C)[C@]2(O)C=O)O[C@@H](CO)[C@H](O)[C@H]1O` [STREPTOMYCIN], the zone of inhibition at 10 µg/disc in the experiment with Bacillus subtilis was determined as 17 mm; in the experiment with Escherichia coli it was 21 mm; in the experiment on Pseudomonas fluorescens, 23 mm.

Turning to `CN(C)[C@@H]1C(O)=C(C(N)=O)C(=O)[C@@]2(O)C(O)=C3C(=O)c4c(O)cccc4[C@@](C)(O)[C@H]3C[C@@H]12` [TETRACYCLINE], the zone of inhibition at 10 µg/disc worked out at 19 mm in experiment [1] and 18 mm in the experiment on Xanthomonas oryzae.
